Results taken from paper PMC10193968 (Proceedings of the National Academy of Sciences of the …, 2023).

Assays:
S. frugiperda males = settings: presence at 1% in synthetic pheromone blends; cited from earlier work
S. litura males = settings: traps baited with their own sex pheromones; cited from earlier work
S. littoralis males = settings: traps baited with their own sex pheromones; cited from earlier work
SfruOR5 = assay: Two-electrode voltage-clamp on Xenopus oocytes expressing SfruOR5; assay type: cell-based, S. frugiperda; settings: 10^–4 M; panel of 13 pheromone compounds; confirms the Drosophila OSN profile
SlituOR75 = assay: Single-sensillum recordings on Drosophila at1 OSNs expressing SlituOR75; assay type: cell-based, S. litura; settings: 10 μg loaded in the stimulus cartridge; panel of 26 pheromone compounds
Outline: (§1)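 Receptor expressed in Drosophila at1 OSNs in place of Or67d (UAS-Or × Or67d-GAL4, double homozygous). Flies kept on cornmeal–yeast–agar at 25 °C, 12 h:12 h light:dark. Single-sensillum extracellular recording with 500 ms stimulation from Pasteur-pipette cartridges holding 10 µg compound (hexane dilution) on filter paper. Panel of 26 pheromone compounds. Active if different from solvent alone (one-way ANOVA, Dunnett's post hoc).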

SlituOR5 [1] = assay: Single-sensillum recordings on Drosophila at1 OSNs expressing SlituOR5; assay type: cell-based, S. litura; settings: 10 μg loaded in the stimulus cartridge; panel of 26 pheromone compounds
SlitOR75 = assay: Single-sensillum recordings on Drosophila at1 OSNs expressing SlitOR75; assay type: cell-based, S. littoralis; settings: 10 μg loaded in the stimulus cartridge; panel of 26 pheromone compounds
Outline: as §1

AncOR75 = assay type: cell-based, ancestor of S. littoralis and S. litura; settings: doses 10 ng to 100 µg in the stimulus cartridge
Outline: (§2)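 Dose–response by single-sensillum extracellular recording from at1 OSNs of flies expressing the receptor transgene instead of Or67d (UAS-Or crossed to Or67d-GAL4). Flies reared at 25 °C, 12 h:12 h light:dark. Stimuli lasted 500 ms, delivered from filter-paper cartridges loaded with 10 ng to 100 µg pheromone diluted in hexane.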

AncOR5 [2] = assay: Two-electrode voltage-clamp on Xenopus oocytes coexpressing AncOR5 and SlitOrco; assay type: cell-based, ancestor of S. littoralis and S. litura
SexiOR5 = assay: Two-electrode voltage-clamp on Xenopus oocytes expressing SexiOR5; assay type: cell-based, S. exigua; settings: 10^–4 M; panel of 13 pheromone compounds; confirms the Drosophila OSN profile
AncOR5_75 = assay type: cell-based, ancestor of S. littoralis and S. litura; settings: doses 10 ng to 100 µg in the stimulus cartridge
Outline: as §2

SlituOR5 [3] = assay: Two-electrode voltage-clamp on Xenopus oocytes expressing SlituOR5; assay type: cell-based, S. litura; settings: 10^–4 M; panel of 13 pheromone compounds; confirms the Drosophila OSN profile
[4] = test system: S. littoralis and S. litura males; settings: detection of the compound; cited from earlier work
SlitOR5 = assay: Single-sensillum recordings on Drosophila at1 OSNs expressing SlitOR5; assay type: cell-based, S. littoralis; settings: 10 μg loaded in the stimulus cartridge; panel of 26 pheromone compounds
Outline: as §1

S. exigua males = settings: cited from earlier work
AncOR5_75_mut8x = assay type: cell-based; settings: read-out: EC50, AncOR5_75_mut8x; Xenopus oocytes, concentrations 10^–8 to 10^–4 M
AncOR5 [5] = assay: Single-sensillum recordings on Drosophila at1 OSNs expressing resurrected AncOR5; assay type: cell-based, ancestor of S. littoralis and S. litura; settings: 10 μg loaded in the stimulus cartridge; panel of 26 pheromone compounds
[6] = test system: AncOR5_75 V79L_A143T_A204V; assay type: cell-based; settings: 10^−5 M solution; panel of six S. littoralis pheromone compounds
Outline: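 Mutation introduced into the pCS2+ ancestral-receptor plasmid and confirmed by Sanger sequencing. Capped cRNA made with SP6 from NotI-linearized template, coexpressed with SlitOrco in Xenopus oocytes. Two-electrode voltage-clamp inward currents to six compounds at 10^-5 M, diluted from 0.1 M DMSO stocks into Ringer's (HEPES, pH 7.6). Ringer's with 0.01% DMSO as negative control. Tuning compared by principal component analysis.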

For `CC/C=C/CCCCCCCCCCOC(C)=O` [(E)-11-14:OAc, (E)-11-tetradecenyl acetate], the “Proportion of males approaching the source in wind tunnel” value (S. frugiperda males) is given as “strongly increased the proportion of males approaching the source”.

In the case of `CCCC/C=C\CCCCCCCCO` [(Z)-9-14:OH, (Z)-9-tetradecen-1-ol], the “Effect on trap catches of S. litura males” value (S. litura males) is listed as “reduces catches in traps” and the “Effect on trap catches of S. littoralis males” value (S. littoralis males) is listed as “reduces catches in traps”.

In the case of `CC/C=C\CCCCCCCCCCOC(C)=O` [(Z)-11-14:OAc, (Z)-11-tetradecenyl acetate], the “Proportion of males approaching the source in wind tunnel” value (S. frugiperda males) is listed as “strongly increased the proportion of males approaching the source” and the “Response spectrum (inward current), SfruOR5” value (SfruOR5) is listed as “best SfruOR5 ligands”.

With `CC/C=C/C=C\CCCCCCCCOC(C)=O` [(Z,E)-9,11-14:OAc, (Z,E)-9,11-tetradecadienyl acetate] the “Action potential frequency of at1 OSNs expressing SlituOR75” value (SlituOR75) was “low responses”, the “Action potential frequency of at1 OSNs expressing SlituOR5” value (SlituOR5 [1]) was “strong responses” and the “Action potential frequency of at1 OSNs expressing SlitOR75” value (SlitOR75) was “low responses”. For the same compound, the “Activation threshold / sensitivity, dose–response of AncOR75” value (AncOR75) was “same activation threshold as AncOR5”, the “Inward current, AncOR5” value (AncOR5 [2]; 10^−5 M solution, panel of six S. littoralis pheromone compounds) was “specifically responded” and the EC50 (AncOR5 [2]; read-out: EC50, AncOR5, Xenopus oocytes, concentrations 10^–8 to 10^–4 M) was 1100 nM. The “Response spectrum (inward current), SfruOR5” value (SfruOR5) was “can bind”, the “Response spectrum (inward current), SexiOR5” value (SexiOR5) was “can bind” and the “Activation threshold / sensitivity, dose–response of AncOR5_75” value (AncOR5_75) was “same activation threshold as AncOR5”. The “Response spectrum (inward current), SlituOR5” value (SlituOR5 [3]) was “narrowly tuned”, the Male attraction [4] was “necessary and sufficient to trigger male attraction” and the “Action potential frequency of at1 OSNs expressing SlitOR5” value (SlitOR5) was “strong responses”. The “Effect on trap catches of S. exigua males” value (S. exigua males) was “decreases trap catches”, the EC50 (AncOR5_75_mut8x) was 400 nM and the “Action potential frequency of at1 OSNs expressing AncOR5” value (AncOR5 [5]) was “responded specifically”.

With `C/C=C/C/C=C\CCCCCCCCOC(C)=O` [(Z,E)-9,12-14:OAc, (Z,E)-9,12-tetradecadienyl acetate] the “Inward current, triple-mutant V79L_A143T_A204V” value [6] was “narrow tuning”.

With `CC/C=C\C=C/CCCCCCCCOC(C)=O` [(Z,Z)-9,11-14:OAc, (Z,Z)-9,11-tetradecadienyl acetate] the “Action potential frequency of at1 OSNs expressing SlituOR5” value (SlituOR5 [1]) was “significant yet minor response”, the “Activation threshold / sensitivity, dose–response of AncOR75” value (AncOR75) was “best ligand” and the “Activation threshold / sensitivity, dose–response of AncOR5_75” value (AncOR5_75) was “best ligand”.
